Assays:
[1] = molecular target: Epidermal growth factor receptor (Homo sapiens) (UniProt P04626+P00533+Q15303+P21860); assay: Inhibition of EGFR S752-I759del mutant at 1 uM; assay type: protein assay
Method in brief: (§1)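 Single-concentration screen using Ambit Bioscience KINOMEscan technology across a panel of 250–400 kinases. Per-kinase inhibition from this screen was summarized as S(90), the fraction of kinases inhibited by more than 90%.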

[2] = molecular target: Serine/threonine-protein kinase N1 (Homo sapiens) (UniProt Q16512); assay: Inhibition of PKN1 at 1 uM
[3] = molecular target: Serine/threonine-protein kinase 32C (Homo sapiens) (UniProt Q86UX6); assay: Inhibition of YANK3 at 1 uM
[4] = molecular target: Interleukin-1 receptor-associated kinase 1 (Homo sapiens) (UniProt P51617); assay: Inhibition of IRAK1 at 1 uM
[5] = system: Proto-oncogene tyrosine-protein kinase receptor Ret (Homo sapiens), P07949 [V804L]; assay: Inhibition of RET V804L mutant at 1 uM
[6] = molecular target: Serine/threonine-protein kinase MARK2 (Homo sapiens) (UniProt Q7KZI7); assay: Inhibition of MARK2 at 1 uM
Method in brief: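 Kinase-panel screen using KINOMEscan technology, with 250–400 kinases per panel. Each compound was tested at a single concentration, and inhibition of each kinase was recorded. Selectivity was summarised as S(90), the fraction of kinases inhibited by more than 90%.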

[7] = molecular target: Activated CDC42 kinase 1 (Homo sapiens) (UniProt Q07912); assay: Inhibition of TNK2 at 1 uM
Method in brief: (§2)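 Single-concentration screen on the Ambit KINOMEscan platform, run against a panel of 250–400 kinases. Per-kinase inhibition was also summarized as S(90), the fraction of kinases inhibited by more than 90%.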

[8] = molecular target: Tyrosine-protein kinase Yes (Homo sapiens) (UniProt P07947); assay: Inhibition of YES at 1 uM
[9] = molecular target: Wee1-like protein kinase (Homo sapiens) (UniProt P30291); assay: Inhibition of WEE1 at 1 uM
[10] = molecular target: Casein kinase I isoform gamma-2 (Homo sapiens) (UniProt P78368); assay: Inhibition of CSNK1G2 at 1 uM; method in brief: as §1
[11] = molecular target: Rho-associated protein kinase 2 (Homo sapiens) (UniProt O75116); assay: Inhibition of ROCK2 at 1 uM
[12] = molecular target: T1, Cyclin-dependent kinase 11A (Homo sapiens) (UniProt Q9UQ88); assay: Inhibition of CDC2L2 at 1 uM
T1 sequence (whole entry): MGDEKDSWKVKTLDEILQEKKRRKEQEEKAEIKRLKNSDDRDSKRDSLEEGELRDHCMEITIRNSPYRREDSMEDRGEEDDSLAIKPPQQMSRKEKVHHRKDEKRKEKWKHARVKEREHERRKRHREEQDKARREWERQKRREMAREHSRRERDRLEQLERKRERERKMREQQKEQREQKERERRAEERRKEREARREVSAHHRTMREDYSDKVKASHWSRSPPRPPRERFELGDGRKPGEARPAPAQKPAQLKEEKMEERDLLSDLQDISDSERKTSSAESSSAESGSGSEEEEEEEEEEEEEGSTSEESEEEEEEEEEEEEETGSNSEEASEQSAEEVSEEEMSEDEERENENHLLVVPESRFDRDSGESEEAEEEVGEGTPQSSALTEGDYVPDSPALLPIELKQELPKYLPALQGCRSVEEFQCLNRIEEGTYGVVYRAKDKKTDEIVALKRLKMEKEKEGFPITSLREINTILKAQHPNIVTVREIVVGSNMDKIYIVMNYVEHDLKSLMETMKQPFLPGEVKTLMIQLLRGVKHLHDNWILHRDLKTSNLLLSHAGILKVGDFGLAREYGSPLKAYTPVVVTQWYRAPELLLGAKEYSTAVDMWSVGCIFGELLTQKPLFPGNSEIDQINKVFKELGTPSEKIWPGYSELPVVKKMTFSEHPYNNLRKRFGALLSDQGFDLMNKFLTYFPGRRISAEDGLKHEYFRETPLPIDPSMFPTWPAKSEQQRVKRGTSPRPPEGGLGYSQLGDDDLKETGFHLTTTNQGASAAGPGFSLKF

[13] = molecular target: Mitogen-activated protein kinase 10 (Homo sapiens) (UniProt P53779); assay: Inhibition of JNK3 at 1 uM; method in brief: as §2
[14] = system: Serine/threonine-protein kinase B-raf (Homo sapiens), P15056 [V600E]; assay: Inhibition of BRAF V600E mutant at 1 uM
Method in brief: (§3)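 Ambit KINOMEscan screen at a single concentration across a 250–400 kinase panel, recorded as percent inhibition. Selectivity was expressed as S(90), the fraction of kinases inhibited >90%.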

[15] = molecular target: Tyrosine-protein kinase JAK1 (Homo sapiens) (UniProt P23458); assay: Inhibition of JAK1 JH1 catalytic domain at 1 uM; method in brief: as §2
[16] = system: Mast/stem cell growth factor receptor Kit (Homo sapiens), P10721 [V559D,V654A]; assay: Inhibition of KIT V559D,V654A mutant at 1 uM; method in brief: as §2
[17] = molecular target: Protein-tyrosine kinase 2-beta (Homo sapiens) (UniProt Q14289); assay: Inhibition of PYK2 at 1 uM; method in brief: as §2
[18] = molecular target: Cyclin-dependent kinase 2 (Homo sapiens) (UniProt P24941); assay: Inhibition of CDK2 at 1 uM; method in brief: as §3
[19] = molecular target: Calcium/calmodulin-dependent protein kinase type 1D (Homo sapiens) (UniProt Q8IU85); assay: Inhibition of CAMK1D at 1 uM; method in brief: as §3
[20] = system: Phosphatidylinositol 4,5-bisphosphate 3-kinase catalytic subunit alpha isoform (Homo sapiens), P42336 [H1047L]; assay: Inhibition of PIK3CA H1047L mutant at 1 uM
[21] = molecular target: T2, Calcium/calmodulin-dependent protein kinase type IV (Homo sapiens) (UniProt Q16566); assay: Inhibition of CAMK4 at 1 uM
T2 sequence (whole entry): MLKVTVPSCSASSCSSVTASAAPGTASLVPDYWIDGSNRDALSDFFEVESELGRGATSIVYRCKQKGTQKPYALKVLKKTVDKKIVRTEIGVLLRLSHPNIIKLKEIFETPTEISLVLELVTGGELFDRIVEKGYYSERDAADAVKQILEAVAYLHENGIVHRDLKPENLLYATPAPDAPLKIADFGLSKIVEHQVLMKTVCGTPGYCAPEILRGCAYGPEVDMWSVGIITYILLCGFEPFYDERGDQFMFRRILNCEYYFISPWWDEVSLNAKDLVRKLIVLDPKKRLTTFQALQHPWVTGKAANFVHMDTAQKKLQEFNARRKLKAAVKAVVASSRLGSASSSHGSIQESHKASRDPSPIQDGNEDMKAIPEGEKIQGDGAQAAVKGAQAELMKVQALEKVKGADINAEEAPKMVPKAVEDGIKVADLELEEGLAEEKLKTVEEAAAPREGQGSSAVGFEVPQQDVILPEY

Chain of Calcium/calmodulin-dependent protein kinase type 1D (Homo sapiens) (Q8IU85 whole entry, looked up, canonical isoform): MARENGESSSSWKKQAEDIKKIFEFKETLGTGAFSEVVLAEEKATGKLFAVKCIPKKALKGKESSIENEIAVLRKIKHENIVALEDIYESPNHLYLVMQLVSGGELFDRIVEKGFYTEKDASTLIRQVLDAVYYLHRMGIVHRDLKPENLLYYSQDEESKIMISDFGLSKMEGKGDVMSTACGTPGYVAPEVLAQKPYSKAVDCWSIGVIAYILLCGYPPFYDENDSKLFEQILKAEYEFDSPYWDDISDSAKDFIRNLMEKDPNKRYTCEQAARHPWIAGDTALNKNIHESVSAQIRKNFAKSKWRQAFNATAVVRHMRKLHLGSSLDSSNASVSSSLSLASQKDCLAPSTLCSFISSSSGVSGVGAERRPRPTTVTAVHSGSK
Chain of Protein-tyrosine kinase 2-beta (Homo sapiens) (Q14289 whole entry, looked up): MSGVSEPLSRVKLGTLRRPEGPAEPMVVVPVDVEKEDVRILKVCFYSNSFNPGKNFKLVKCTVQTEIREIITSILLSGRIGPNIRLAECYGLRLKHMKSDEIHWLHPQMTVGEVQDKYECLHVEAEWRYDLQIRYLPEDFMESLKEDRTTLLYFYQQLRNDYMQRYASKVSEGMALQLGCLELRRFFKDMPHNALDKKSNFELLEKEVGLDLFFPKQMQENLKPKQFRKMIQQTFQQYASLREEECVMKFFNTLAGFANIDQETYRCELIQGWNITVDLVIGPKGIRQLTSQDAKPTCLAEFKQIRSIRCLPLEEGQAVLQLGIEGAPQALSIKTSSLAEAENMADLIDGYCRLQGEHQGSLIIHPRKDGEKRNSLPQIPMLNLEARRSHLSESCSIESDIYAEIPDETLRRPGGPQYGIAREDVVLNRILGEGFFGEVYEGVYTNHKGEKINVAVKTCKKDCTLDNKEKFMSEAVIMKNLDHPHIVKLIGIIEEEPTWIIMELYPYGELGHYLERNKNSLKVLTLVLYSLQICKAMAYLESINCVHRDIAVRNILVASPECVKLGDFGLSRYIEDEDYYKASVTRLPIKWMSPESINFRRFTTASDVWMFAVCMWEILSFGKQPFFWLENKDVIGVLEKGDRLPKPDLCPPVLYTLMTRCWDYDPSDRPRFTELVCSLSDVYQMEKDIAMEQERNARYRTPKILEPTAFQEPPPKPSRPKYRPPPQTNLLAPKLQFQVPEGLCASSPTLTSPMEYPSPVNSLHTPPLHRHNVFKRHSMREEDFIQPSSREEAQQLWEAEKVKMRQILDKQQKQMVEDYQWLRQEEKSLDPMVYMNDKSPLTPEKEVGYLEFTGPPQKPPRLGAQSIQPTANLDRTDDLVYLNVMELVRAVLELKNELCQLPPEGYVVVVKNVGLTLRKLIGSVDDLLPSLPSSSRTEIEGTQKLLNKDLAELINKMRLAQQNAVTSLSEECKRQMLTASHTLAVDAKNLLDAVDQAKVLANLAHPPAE
Chain of Serine/threonine-protein kinase MARK2 (Homo sapiens) (Q7KZI7 whole entry): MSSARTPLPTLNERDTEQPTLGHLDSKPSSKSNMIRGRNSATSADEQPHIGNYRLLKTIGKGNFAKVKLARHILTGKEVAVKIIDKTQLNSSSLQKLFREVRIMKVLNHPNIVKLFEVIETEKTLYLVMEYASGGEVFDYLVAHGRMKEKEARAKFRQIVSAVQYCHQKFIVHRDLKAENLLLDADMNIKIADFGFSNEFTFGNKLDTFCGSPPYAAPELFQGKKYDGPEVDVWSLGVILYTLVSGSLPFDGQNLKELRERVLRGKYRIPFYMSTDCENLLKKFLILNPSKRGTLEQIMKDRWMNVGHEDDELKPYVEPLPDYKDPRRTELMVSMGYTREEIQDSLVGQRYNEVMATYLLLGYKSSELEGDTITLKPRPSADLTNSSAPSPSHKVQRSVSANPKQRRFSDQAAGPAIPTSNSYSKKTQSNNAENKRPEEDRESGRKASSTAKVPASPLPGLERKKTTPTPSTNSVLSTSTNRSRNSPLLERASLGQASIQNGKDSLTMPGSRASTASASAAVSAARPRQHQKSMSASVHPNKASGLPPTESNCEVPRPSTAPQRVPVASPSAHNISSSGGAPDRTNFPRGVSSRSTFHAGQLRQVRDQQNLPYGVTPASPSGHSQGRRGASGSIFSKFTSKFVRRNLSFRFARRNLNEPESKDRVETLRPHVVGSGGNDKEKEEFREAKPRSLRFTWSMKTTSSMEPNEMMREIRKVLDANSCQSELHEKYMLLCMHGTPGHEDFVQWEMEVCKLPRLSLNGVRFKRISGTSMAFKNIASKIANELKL
Chain of Phosphatidylinositol 4,5-bisphosphate 3-kinase catalytic subunit alpha isoform (Homo sapiens), P42336 [H1047L] (P42336 whole entry H1047L, canonical isoform): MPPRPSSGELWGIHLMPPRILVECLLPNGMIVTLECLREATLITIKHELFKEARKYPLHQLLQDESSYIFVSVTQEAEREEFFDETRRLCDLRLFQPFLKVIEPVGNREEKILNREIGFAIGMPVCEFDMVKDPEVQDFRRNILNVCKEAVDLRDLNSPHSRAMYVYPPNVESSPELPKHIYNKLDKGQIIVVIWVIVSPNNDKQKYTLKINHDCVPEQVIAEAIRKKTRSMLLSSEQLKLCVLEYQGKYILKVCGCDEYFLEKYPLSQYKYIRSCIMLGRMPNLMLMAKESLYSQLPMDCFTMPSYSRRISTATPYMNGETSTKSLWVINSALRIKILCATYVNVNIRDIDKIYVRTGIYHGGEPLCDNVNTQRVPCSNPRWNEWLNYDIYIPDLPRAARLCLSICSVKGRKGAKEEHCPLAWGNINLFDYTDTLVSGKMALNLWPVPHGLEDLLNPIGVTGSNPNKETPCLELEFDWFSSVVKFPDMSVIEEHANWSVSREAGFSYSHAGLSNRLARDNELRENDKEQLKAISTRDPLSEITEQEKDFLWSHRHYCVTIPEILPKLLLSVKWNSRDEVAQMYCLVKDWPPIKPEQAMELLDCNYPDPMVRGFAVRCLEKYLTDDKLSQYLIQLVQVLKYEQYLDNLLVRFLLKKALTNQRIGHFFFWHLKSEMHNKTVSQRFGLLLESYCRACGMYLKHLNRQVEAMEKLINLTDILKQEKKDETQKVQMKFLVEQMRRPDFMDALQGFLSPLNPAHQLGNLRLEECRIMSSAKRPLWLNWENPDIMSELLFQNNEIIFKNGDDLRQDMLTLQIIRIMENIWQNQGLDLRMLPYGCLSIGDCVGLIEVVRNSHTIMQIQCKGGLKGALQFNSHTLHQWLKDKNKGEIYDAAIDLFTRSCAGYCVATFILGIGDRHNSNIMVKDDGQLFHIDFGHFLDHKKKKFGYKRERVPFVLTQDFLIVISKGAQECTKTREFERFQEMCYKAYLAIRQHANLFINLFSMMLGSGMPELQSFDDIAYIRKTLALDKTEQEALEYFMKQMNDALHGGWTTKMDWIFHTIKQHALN
Chain of Activated CDC42 kinase 1 (Homo sapiens) (Q07912 whole entry, looked up): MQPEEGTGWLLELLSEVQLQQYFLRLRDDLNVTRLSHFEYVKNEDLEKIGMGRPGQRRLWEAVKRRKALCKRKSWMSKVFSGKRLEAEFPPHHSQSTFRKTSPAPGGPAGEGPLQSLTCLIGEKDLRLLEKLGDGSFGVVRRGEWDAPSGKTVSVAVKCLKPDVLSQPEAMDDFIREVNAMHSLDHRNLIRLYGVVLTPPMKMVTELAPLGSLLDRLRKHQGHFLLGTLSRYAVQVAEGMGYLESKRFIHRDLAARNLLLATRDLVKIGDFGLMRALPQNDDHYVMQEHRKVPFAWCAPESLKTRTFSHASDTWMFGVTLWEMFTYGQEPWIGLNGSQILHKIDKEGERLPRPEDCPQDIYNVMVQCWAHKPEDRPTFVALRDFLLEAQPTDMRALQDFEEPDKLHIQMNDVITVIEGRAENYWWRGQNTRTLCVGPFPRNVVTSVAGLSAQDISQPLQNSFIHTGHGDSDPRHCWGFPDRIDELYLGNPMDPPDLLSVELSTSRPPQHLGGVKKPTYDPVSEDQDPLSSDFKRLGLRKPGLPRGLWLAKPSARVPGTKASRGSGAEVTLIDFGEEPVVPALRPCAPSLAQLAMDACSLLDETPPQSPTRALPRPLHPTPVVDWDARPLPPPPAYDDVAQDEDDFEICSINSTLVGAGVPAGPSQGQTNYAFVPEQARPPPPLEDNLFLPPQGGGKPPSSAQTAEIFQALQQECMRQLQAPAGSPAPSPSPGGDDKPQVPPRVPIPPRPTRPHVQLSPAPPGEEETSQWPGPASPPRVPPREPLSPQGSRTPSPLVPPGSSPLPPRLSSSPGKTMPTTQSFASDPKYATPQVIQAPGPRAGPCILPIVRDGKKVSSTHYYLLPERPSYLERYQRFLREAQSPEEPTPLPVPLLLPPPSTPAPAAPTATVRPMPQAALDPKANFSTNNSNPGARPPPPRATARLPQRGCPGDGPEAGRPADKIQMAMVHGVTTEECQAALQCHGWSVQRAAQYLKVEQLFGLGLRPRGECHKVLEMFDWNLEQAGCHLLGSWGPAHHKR
Chain of Mitogen-activated protein kinase 10 (Homo sapiens) (P53779 whole entry): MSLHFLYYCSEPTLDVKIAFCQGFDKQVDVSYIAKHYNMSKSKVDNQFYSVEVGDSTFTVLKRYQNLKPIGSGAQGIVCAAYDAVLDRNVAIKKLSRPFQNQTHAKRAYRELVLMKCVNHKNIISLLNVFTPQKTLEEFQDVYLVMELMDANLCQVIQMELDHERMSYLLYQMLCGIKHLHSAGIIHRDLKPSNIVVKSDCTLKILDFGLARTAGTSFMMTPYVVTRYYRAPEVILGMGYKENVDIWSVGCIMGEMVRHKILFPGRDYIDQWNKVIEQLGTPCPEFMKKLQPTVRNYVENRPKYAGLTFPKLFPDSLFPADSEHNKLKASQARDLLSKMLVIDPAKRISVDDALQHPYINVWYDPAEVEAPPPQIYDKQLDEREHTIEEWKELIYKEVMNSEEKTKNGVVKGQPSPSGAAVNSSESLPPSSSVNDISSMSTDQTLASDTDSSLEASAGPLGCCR

| SMILES | inhibition [1] | inhibition [2] | inhibition [3] | inhibition [4] | inhibition [5] | inhibition [6] | inhibition [7] | inhibition [8] | inhibition [9] | inhibition [10] | inhibition [11] | inhibition [12] | inhibition [13] | inhibition [14] | inhibition [15] | inhibition [16] | inhibition [17] | inhibition [18] | inhibition [19] | inhibition [20] | also measured |
| --- | --- | --- | --- | --- | --- | --- | --- | --- | --- | --- | --- | --- | --- | --- | --- | --- | --- | --- | --- | --- | --- |
| CN1CCN(c2ccc(-c3cnc4c(c3)N(Cc3cc(F)ccc3F)CCN4)cn2)CC1 | < 50% | < 50% | < 50% | < 50% | < 50% | < 50% | 79% | < 50% | < 50% | < 50% | < 50% | < 50% | < 50% | < 50% | 88% | < 50% | < 50% | < 50% | < 50% | < 50% | inhibition [21]: < 50% |
| O=C(c1ccc(-c2cnc3c(c2)N(Cc2cc(Cl)ccc2C(F)(F)F)CCN3)cc1)N1CCC(N2CCCC2)CC1 | < 50% | – | < 50% | – | – | 72.3% | 99.8% | < 50% | – | < 50% | – | – | < 50% | < 50% | < 50% | < 50% | 90.8% | < 50% | < 50% | – | – |
| O=C(c1ccc(-c2cnc3c(c2)N(Cc2cc(Cl)ccc2C(F)(F)F)CCN3)cc1)N1CCCCC1 | < 50% | – | < 50% | – | – | < 50% | 93.2% | < 50% | – | < 50% | – | – | < 50% | < 50% | < 50% | < 50% | < 50% | < 50% | < 50% | – | – |
| CN1CCN(c2ccc(-c3cnc4c(c3)N(Cc3c(F)ccc(F)c3Cl)CCN4)cn2)CC1 | < 50% | < 50% | < 50% | < 50% | < 50% | < 50% | 85% | < 50% | < 50% | < 50% | < 50% | < 50% | < 50% | < 50% | < 50% | < 50% | < 50% | < 50% | < 50% | < 50% | inhibition [21]: < 50% |
| COC1CCN(C(=O)c2ccc(-c3cnc4c(c3)N(Cc3cc(Cl)ccc3C(F)(F)F)CCN4)cc2)CC1 | < 50% | – | < 50% | – | – | < 50% | 97.2% | < 50% | – | < 50% | – | – | < 50% | < 50% | < 50% | < 50% | 68% | < 50% | < 50% | – | – |
| O=C(O)c1ccc(-c2cnc3c(c2)N(Cc2cc(Cl)ccc2C(F)(F)F)CCN3)cc1 | < 50% | – | < 50% | – | – | 85% | 97.4% | < 50% | – | < 50% | – | – | < 50% | < 50% | – | < 50% | < 50% | < 50% | < 50% | – | – |
| CC(=O)N1CCN(c2cc(-c3cnc4c(c3)N(Cc3cc(Cl)ccc3C(F)(F)F)CCN4)ccn2)CC1 | < 50% | < 50% | < 50% | < 50% | < 50% | 66% | 99% | < 50% | < 50% | < 50% | < 50% | < 50% | < 50% | < 50% | 96% | < 50% | 84% | < 50% | < 50% | < 50% | inhibition [21]: < 50% |
| FC(F)(F)c1ccc(Cl)cc1CN1CCNc2ncc(-c3ccnc(N4CCNCC4)c3)cc21 | < 50% | 82% | < 50% | < 50% | 89% | < 50% | 99% | < 50% | < 50% | < 50% | 76% | < 50% | < 50% | < 50% | 78% | < 50% | 87% | < 50% | < 50% | < 50% | inhibition [21]: < 50% |
| CN1CCN(c2ccc(-c3cnc4c(c3)N(Cc3cc(Cl)ccc3C(F)(F)F)CCN4)cn2)CC1 | < 50% | < 50% | < 50% | < 50% | < 50% | < 50% | 98% | < 50% | < 50% | < 50% | < 50% | < 50% | < 50% | < 50% | 93% | < 50% | 71% | < 50% | < 50% | < 50% | inhibition [21]: < 50% |
| CN1CCN(c2ccc(-c3cnc4c(c3)N(Cc3cc(Cl)ccc3Cl)CCN4)cn2)CC1 | < 50% | < 50% | < 50% | < 50% | < 50% | < 50% | 88% | < 50% | < 50% | < 50% | < 50% | < 50% | < 50% | < 50% | 89% | < 50% | < 50% | < 50% | < 50% | < 50% | inhibition [21]: < 50% |

— ChEMBL document CHEMBL1165965, “Synthesis and structure-activity relationships of 1,2,3,4-tetrahydropyrido[2,3-b]pyrazines as potent and selective inhibitors of the anaplastic lymphoma kinase” (Bioorg Med Chem, 2010)
